Here are results for 13 molecules from ChEMBL document CHEMBL4387722.

Molecules are shown by their SMILES.

The target of assay [1] is T1, Tyrosine-protein phosphatase non-receptor type 2 (Homo sapiens, UniProt P17706).
T1 sequence (P17706 whole entry): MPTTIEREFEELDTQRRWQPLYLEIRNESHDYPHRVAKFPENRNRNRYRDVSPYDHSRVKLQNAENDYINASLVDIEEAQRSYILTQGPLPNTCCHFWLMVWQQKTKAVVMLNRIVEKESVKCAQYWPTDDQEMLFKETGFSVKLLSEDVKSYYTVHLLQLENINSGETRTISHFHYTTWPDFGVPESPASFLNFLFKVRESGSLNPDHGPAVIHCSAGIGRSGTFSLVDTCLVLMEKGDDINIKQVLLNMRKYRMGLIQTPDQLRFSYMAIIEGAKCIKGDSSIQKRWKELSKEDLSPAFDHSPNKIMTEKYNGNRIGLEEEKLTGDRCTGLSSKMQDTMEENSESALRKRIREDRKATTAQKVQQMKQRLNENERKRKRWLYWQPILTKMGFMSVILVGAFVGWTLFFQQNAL
Kind of assay: Inhibition of human PTPN2 expressed in Escherichia coli Rosetta 2 (DE3) using pNPP as substrate after 45 mins by spectrophotometric method.

Assay [2] deals with T2, Phosphotyrosine protein phosphatase (Mycobacterium tuberculosis, UniProt A0A045ISB3).
T2 sequence (A0A045ISB3 whole entry): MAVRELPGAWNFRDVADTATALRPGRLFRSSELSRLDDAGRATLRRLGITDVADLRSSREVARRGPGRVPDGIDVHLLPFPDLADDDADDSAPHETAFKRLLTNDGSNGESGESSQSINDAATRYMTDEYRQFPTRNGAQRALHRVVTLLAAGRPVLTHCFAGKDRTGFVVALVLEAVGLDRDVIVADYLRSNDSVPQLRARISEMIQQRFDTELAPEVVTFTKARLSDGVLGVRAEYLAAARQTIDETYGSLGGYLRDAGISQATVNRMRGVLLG
Put plainly: Inhibition of Mycobacterium tuberculosis His-tagged PtpB expressed in Escherichia coli Rosetta 2 (DE3) using pNPP as substrate after 30 mins by spectrophotometric method.

Assay [3] has as its system Mycobacterium tuberculosis. Put plainly: Antitubercular activity against Mycobacterium tuberculosis H37Rv after 5 days at 200 uM relative to control. It is filed as functional. Conditions: 120 h. A digest of the protocol:
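M. tuberculosis grown in liquid culture with compound at a fixed 200 μM for 5 days. Growth inhibition expressed as percent of control.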

For assay [4], the target named is T3, Tyrosine-protein phosphatase non-receptor type 5 (Homo sapiens, UniProt P54829).
T3 sequence (P54829 whole entry): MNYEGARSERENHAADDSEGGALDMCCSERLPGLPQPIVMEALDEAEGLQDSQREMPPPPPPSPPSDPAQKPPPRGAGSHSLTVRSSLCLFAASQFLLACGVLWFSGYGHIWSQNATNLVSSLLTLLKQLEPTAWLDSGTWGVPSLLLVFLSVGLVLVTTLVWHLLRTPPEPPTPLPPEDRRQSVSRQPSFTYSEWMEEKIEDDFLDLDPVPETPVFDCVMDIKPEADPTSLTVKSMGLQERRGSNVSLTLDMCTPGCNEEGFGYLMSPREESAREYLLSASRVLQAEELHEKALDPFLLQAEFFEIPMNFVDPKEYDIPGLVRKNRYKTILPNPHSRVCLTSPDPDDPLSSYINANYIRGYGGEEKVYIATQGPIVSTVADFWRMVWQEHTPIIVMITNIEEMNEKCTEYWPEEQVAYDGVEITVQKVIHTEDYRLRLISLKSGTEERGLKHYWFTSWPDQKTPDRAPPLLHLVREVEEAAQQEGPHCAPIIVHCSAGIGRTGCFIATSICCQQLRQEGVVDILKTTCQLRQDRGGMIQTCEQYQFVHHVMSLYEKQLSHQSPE
Kind of assay: Inhibition of human PTPN5 expressed in Escherichia coli Rosetta 2 (DE3) using pNPP as substrate after 45 mins by spectrophotometric method.

The target of assay [5] is T4, Tyrosine-protein phosphatase non-receptor type 1 (Homo sapiens, UniProt P18031).
T4 sequence (P18031 whole entry): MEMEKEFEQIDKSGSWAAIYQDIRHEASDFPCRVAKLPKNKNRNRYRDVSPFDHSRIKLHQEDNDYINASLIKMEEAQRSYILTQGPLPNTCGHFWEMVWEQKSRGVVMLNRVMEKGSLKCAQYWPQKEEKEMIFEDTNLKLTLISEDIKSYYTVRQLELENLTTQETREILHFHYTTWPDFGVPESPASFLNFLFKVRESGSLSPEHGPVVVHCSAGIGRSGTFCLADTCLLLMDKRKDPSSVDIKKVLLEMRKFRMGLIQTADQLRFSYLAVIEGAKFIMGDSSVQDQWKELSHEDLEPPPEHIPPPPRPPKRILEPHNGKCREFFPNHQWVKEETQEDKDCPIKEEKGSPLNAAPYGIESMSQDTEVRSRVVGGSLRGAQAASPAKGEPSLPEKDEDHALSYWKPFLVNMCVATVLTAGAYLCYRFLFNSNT
Put plainly: Inhibition of human PTPN1 expressed in Escherichia coli Rosetta 2 (DE3) using pNPP as substrate after 45 mins by spectrophotometric method.

For orientation: IC50 means the midpoint of a concentration-inhibition curve. A higher IC50 goes with lower potency. In general, inhibition refers to the percentage by which the read-out fell short of the control.

For the molecule `O=S(=O)(Nc1ccc2oc(-c3ccc(NS(=O)(=O)c4ccc(Cl)s4)cc3)nc2c1)c1cccc(C(F)(F)F)c1`, the IC50 is 20 µM in assay [1], 7.1 µM in assay [2], 16 µM in assay [4] and 13 µM in assay [5]. Further, the inhibition at 200 µM in assay [3] came to 0%.

`O=S(=O)(Nc1ccc(-c2nc3cc(NS(=O)(=O)c4ccc(Cl)s4)ccc3o2)cc1)c1ccc2ncsc2c1`: the IC50 in assay [1] was 11 µM; in assay [2], 7.1 µM; in assay [4] it was 13 µM; in assay [5], 7.9 µM. In addition, in assay [3], at 200 µM the inhibition was 33%.

For the molecule `O=[N+]([O-])c1cc(S(=O)(=O)Nc2ccc3oc(-c4ccc(NS(=O)(=O)c5ccc(Cl)s5)cc4)nc3c2)ccc1Cl`, the IC50 in assay [1] came out at 8.9 µM; in assay [2], 4.6 µM; in assay [4] it was 8.4 µM; in assay [5], 9.4 µM. This molecule yielded an inhibition at 200 µM in assay [3] of 1%.

Regarding `O=S(=O)(Nc1ccc(-c2nc3cc(NS(=O)(=O)c4cccc5ccccc45)ccc3o2)cc1)c1ccc(Cl)s1`, the 50% inhibitory concentration (IC50) in assay [1] was 7.3 µM; in assay [2] it was 2.2 µM; in assay [4] it was 5.1 µM; in assay [5], 6.5 µM. Further, in assay [3], at 200 µM the inhibition was 12%.

On to `O=S(=O)(Nc1ccc(-c2nc3cc(NS(=O)(=O)c4ccccc4Cl)ccc3o2)cc1)c1ccccc1Cl`, for which the IC50 is 22 µM in assay [1], 6.4 µM in assay [2], 17 µM in assay [4] and 16 µM in assay [5]. In assay [3], the inhibition at 200 µM is 0%.

With `O=S(=O)(Nc1ccc(-c2nc3cc(NS(=O)(=O)c4ccc(Cl)s4)ccc3o2)cc1)c1cccs1`, the IC50 in assay [1] came out at 9.5 µM; in assay [2], 3.4 µM; in assay [4], 9.3 µM; in assay [5], 4.9 µM. In addition, the inhibition at 200 µM in assay [3] worked out at 0%.

For the molecule `COc1ccc(S(=O)(=O)Nc2ccc3oc(-c4ccc(NS(=O)(=O)c5ccc(Cl)s5)cc4)nc3c2)cc1`, the 50% inhibitory concentration (IC50) turned out to be 24 µM in assay [1], 9.6 µM in assay [2], 16 µM in assay [4] and 12 µM in assay [5]. In assay [3], this molecule registered an inhibition at 200 µM of 41%.

For the molecule `COc1ccc(Cl)cc1S(=O)(=O)Nc1ccc2oc(-c3ccc(NS(=O)(=O)c4ccc(Cl)s4)cc3)nc2c1`, the IC50 in assay [1] was 9.2 µM; in assay [2] it was 6.4 µM; in assay [4], 11 µM; in assay [5], 10 µM. Also, 200 µM produced 39% inhibition in assay [3].

`O=S(=O)(Nc1ccc(-c2nc3cc(NS(=O)(=O)c4ccc5ccccc5c4)ccc3o2)cc1)c1ccc2ccccc2c1`: the IC50 in assay [1] was determined as 24 µM; in assay [2], 4.4 µM; in assay [4] it was 6.2 µM; in assay [5], 4.3 µM. Besides, the inhibition at 200 µM in assay [3] was determined as 0%.

Take `O=S(=O)(Nc1ccc(-c2nc3cc(NS(=O)(=O)c4ccc(Cl)s4)ccc3o2)cc1)c1cccc(C(F)(F)F)c1`: the IC50 in assay [1] was 16 µM; in assay [2], 3 µM; in assay [4], 16 µM; in assay [5], 12 µM. In addition, in assay [3], 200 µM produced 36% inhibition.

Take `O=[N+]([O-])c1ccccc1S(=O)(=O)Nc1ccc(-c2nc3cc(NS(=O)(=O)c4ccccc4[N+](=O)[O-])ccc3o2)cc1`: the IC50 is 28 µM in assay [1], 10 µM in assay [2], 29 µM in assay [4] and 28 µM in assay [5]. Testing at 200 µM in assay [3] gave an inhibition of 39%.

Consider `O=S(=O)(Nc1ccc2oc(-c3ccc(NS(=O)(=O)c4ccc(Cl)s4)cc3)nc2c1)c1ccc(F)c(C(F)(F)F)c1`, for which the half-maximal inhibitory concentration (IC50) worked out at 20 µM in assay [1], 5.7 µM in assay [2], 14 µM in assay [4] and 11 µM in assay [5]. This molecule showed an inhibition at 200 µM in assay [3] of 0%.

Consider `O=S(=O)(Nc1ccc(-c2nc3cc(NS(=O)(=O)c4cccc(Br)c4)ccc3o2)cc1)c1cccc(Br)c1`, for which the 50% inhibitory concentration (IC50) in assay [1] is 11 µM; in assay [2], 0.79 µM; in assay [4] it was 11 µM; in assay [5], 14 µM. Also, the inhibition at 200 µM in assay [3] was 17%.
